ChEMBL document CHEMBL1143122, “Novel analogs of D-e-MAPP and B13. Part 1: synthesis and evaluation as potential anticancer agents” (Bioorg Med Chem, 2008)

Legend:
HCT-15 = experiment: Antiproliferative activity against human HCT15 cells after 48 hrs; type: functional
In short: (§1)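 NCI 60-cell screen. Cells were grown in RPMI 1640 with 5% FBS and 2 mM L-glutamine, then plated at 5,000–40,000 cells/well according to doubling time and preincubated for 24 h at 37 °C in 5% CO2. Compounds were dissolved in DMSO at 400× the top final concentration and tested at five 10-fold dilutions from 10−4 to 10−8 M for 48 h. Growth was read spectrophotometrically; GI50 is 50% net protein reduction.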

SF-295 = experiment: Antiproliferative activity against human SF295 cells after 48 hrs; type: functional; details: SF-295, 48 h; in short: as §1
ACHN = experiment: Antiproliferative activity against human ACHN cells after 48 hrs; type: functional; in short: as §1
Malme-3M = experiment: Antiproliferative activity against human MALME3M cells after 48 hrs; type: functional; in short: as §1
SK-MEL-5 = experiment: Antiproliferative activity against human SKMEL5 cells after 48 hrs; type: functional; details: SK-MEL-5, 48 h, read-out: Log LC50 (the source's name) (converted); in short: as §1
OVCAR-5 = experiment: Antiproliferative activity against human OVCAR5 cells after 48 hrs; type: functional; details: OVCAR-5, 48 h; in short: as §1
DU-145 = experiment: Antiproliferative activity against human DU145 cells after 48 hrs; type: functional; details: DU-145, 48 h; in short: as §1
RXF 393 = experiment: Antiproliferative activity against human RXF393 cells after 48 hrs; type: functional; details: RXF 393, 48 h; in short: as §1
NCI-H226 = experiment: Antiproliferative activity against human NCI-H226 cells after 48 hrs; type: functional; details: NCI-H226, 48 h; in short: as §1
MDA-MB-231 = experiment: Antiproliferative activity against human MDA-MB-231 cells after 48 hrs; type: functional; details: MDA-MB-231, 48 h; in short: as §1
UO-31 = experiment: Antiproliferative activity against human UO31 cells after 48 hrs; type: functional; details: UO-31, 48 h
In short: (§2)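 NCI 60-cell-line screen. Lines grown in RPMI 1640 with 5% fetal bovine serum and 2 mM L-glutamine, plated at 5,000–40,000 cells/well according to doubling time, left 24 h at 37 °C in 5% CO2. Drug stocks in DMSO at 400-fold the top final concentration. Five 10-fold dilutions, 10−4 to 10−8 M, incubated 48 h. Growth read spectrophotometrically as net protein; GI50 taken as 50% reduction.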

CCRF-CEM = experiment: Antiproliferative activity against human CCRF-CEM cells after 48 hrs; type: functional; in short: as §1
MCF7 = experiment: Antiproliferative activity against human MCF7 cells after 48 hrs; type: functional, cell-based; details: MCF7, 48 h
SK-MEL-28 = experiment: Antiproliferative activity against human SKMEL28 cells after 48 hrs; type: functional; details: SK-MEL-28, 48 h; in short: as §1
LOX IMVI = experiment: Antiproliferative activity against human LOXIMVI cells after 48 hrs; type: functional; in short: as §1
NCI-H522 = experiment: Antiproliferative activity against human NCI-H522 cells after 48 hrs; type: functional; details: NCI-H522, 48 h; in short: as §1
OVCAR-3 = experiment: Antiproliferative activity against human OVCAR-3 cells after 48 hrs; type: functional; details: OVCAR-3, 48 h; in short: as §1
PC-3 = experiment: Antiproliferative activity against human PC3 cells after 48 hrs; type: functional; details: PC-3, 48 h; in short: as §1
KM12 = experiment: Antiproliferative activity against human KM12 cells after 48 hrs; type: functional; details: for CC50: read-out: Log LC50 (the source's name) (converted); in short: as §1
UACC-62 = experiment: Antiproliferative activity against human UACC62 cells after 48 hrs; type: functional; details: UACC-62, 48 h; in short: as §2
SK-MEL-2 = experiment: Antiproliferative activity against human SKMEL2 cells after 48 hrs; type: functional; details: SK-MEL-2, 48 h; in short: as §1
MDA-MB-435 = experiment: Antiproliferative activity against human MDA-MB-435 cells after 48 hrs; type: functional; details: Homo sapiens, MDA-MB-435, 48 h; in short: as §1
NCI-H322M = experiment: Antiproliferative activity against human NCI-H322M cells after 48 hrs; type: functional; in short: as §1
CAKI-1 = experiment: Antiproliferative activity against human CAKI1 cells after 48 hrs; type: functional; details: CAKI-1, 48 h; in short: as §1
786-0 = experiment: Antiproliferative activity against human 786-0 cells after 48 hrs; type: functional; details: 786-0, 48 h; in short: as §1
COLO 205 = experiment: Antiproliferative activity against human COLO205 cells after 48 hrs; type: functional; details: COLO 205, 48 h; in short: as §1
HCT-116 = experiment: Antiproliferative activity against human HCT116 cells after 48 hrs; type: functional; details: HCT-116, 48 h; in short: as §1
OVCAR-4 = experiment: Antiproliferative activity against human OVCAR4 cells after 48 hrs; type: functional; details: OVCAR-4, 48 h; in short: as §1
U-251 = experiment: Antiproliferative activity against human U251 cells after 48 hrs; type: functional; details: U-251, 48 h; in short: as §2
SNB-19 = experiment: Antiproliferative activity against human SNB19 cells after 48 hrs; type: functional; details: SNB-19, 48 h; in short: as §1
NCI-H460 = experiment: Antiproliferative activity against human NCI-H460 cells after 48 hrs; type: functional; details: NCI-H460, 48 h; in short: as §1
[1] = Antiproliferative activity against human […] cells after 48 hrs; type: functional; in short: as §1
[2] = read-out: Log LC50 (the source's name) (converted)

## CCCCCCCCCCCCCCN[C@@H](C)[C@H](O)c1ccccc1
HCT-15
  LC50: 6.31 µM
HCT-15; Homo sapiens, HCT-15, 48 h
  GI50: 1.91 µM
  LC50: 5.89 µM
SF-295
  GI50: 1.78 µM
  LC50: 6.46 µM
SF-295; read-out: Log TGI (converted)
  TGI: 3.39 µM
ACHN
  GI50: 1.78 µM
ACHN; [2]
  CC50: 6.03 µM
ACHN; read-out: Log TGI (converted)
  TGI: 3.31 µM
Malme-3M
  GI50: 2.04 µM
  LC50: 6.46 µM
Malme-3M; read-out: Log TGI (converted)
  TGI: 3.63 µM
SK-MEL-5
  CC50: > 100 µM
OVCAR-5
  GI50: 1.7 µM
OVCAR-5; [2]
  CC50: 5.75 µM
OVCAR-5; read-out: Log TGI (converted)
  TGI: 3.16 µM
DU-145
  GI50: 1.86 µM
DU-145; [2]
  CC50: 6.46 µM
DU-145; read-out: Log TGI (converted)
  TGI: 3.47 µM
RXF 393
  GI50: 1.66 µM
RXF 393; [2]
  CC50: 6.03 µM
RXF 393; read-out: Log TGI (converted)
  TGI: 3.16 µM
NCI-H226
  GI50: 1.95 µM
NCI-H226; read-out: Log TGI (converted)
  TGI: 3.8 µM
MDA-MB-231
  GI50: 1.91 µM
  LC50 (50% lethal concentration): 6.46 µM
MDA-MB-231; read-out: Log TGI (converted)
  TGI: 3.55 µM
UO-31
  GI50: 1.74 µM
  LC50: 6.61 µM
UO-31; read-out: Log TGI (converted)
  TGI: 3.39 µM
CCRF-CEM
  GI50: 2.4 µM
CCRF-CEM; [2]
  CC50: > 100 µM
CCRF-CEM; read-out: Log TGI (converted)
  TGI: 5.13 µM
MCF7
  GI50: 1.82 µM
  LC50: 6.31 µM
MCF7; read-out: Log TGI (converted)
  TGI: 3.39 µM
SK-MEL-28
  GI50: 1.91 µM
  LC50: 6.31 µM
SK-MEL-28; read-out: Log TGI (converted)
  TGI: 3.47 µM
LOX IMVI
  GI50: 1.78 µM
  LC50: 5.89 µM
LOX IMVI; read-out: Log TGI (converted)
  TGI: 3.24 µM
NCI-H522
  GI50: 2.04 µM
NCI-H522; [2]
  CC50: 7.41 µM
NCI-H522; read-out: Log TGI (converted)
  TGI: 3.89 µM
OVCAR-3
  GI50: 1.66 µM
OVCAR-3; read-out: Log TGI (converted)
  TGI: 3.16 µM
PC-3
  GI50: 2.04 µM
PC-3; read-out: Log TGI (converted)
  TGI: 3.72 µM
KM12; Homo sapiens, KM12, 48 h
  GI50: 1.86 µM
  CC50: 6.31 µM
KM12
  CC50: 5.62 µM
UACC-62
  GI50: 1.82 µM
  LC50: 6.31 µM
UACC-62; read-out: Log TGI (converted)
  TGI: 3.39 µM
SK-MEL-2
  GI50: 1.78 µM
SK-MEL-2; read-out: Log TGI (converted)
  TGI: 3.72 µM
MDA-MB-435
  GI50: 1.78 µM
  LC50: 5.75 µM
MDA-MB-435; read-out: Log TGI (converted)
  TGI: 3.24 µM
NCI-H322M
  GI50: 2.04 µM
NCI-H322M; [2]
  CC50: 6.61 µM
NCI-H322M; read-out: Log TGI (converted)
  TGI: 3.72 µM
CAKI-1
  GI50: 1.95 µM
CAKI-1; [2]
  CC50: 5.89 µM
CAKI-1; read-out: Log TGI (converted)
  TGI: 3.39 µM
786-0
  GI50: 1.58 µM
786-0; [2]
  CC50: 5.89 µM
786-0; read-out: Log TGI (converted)
  TGI: 3.09 µM
COLO 205
  GI50: 1.74 µM
COLO 205; [2]
  CC50: 6.17 µM
COLO 205; read-out: Log TGI (converted)
  TGI: 3.31 µM
HCT-116
  GI50: 1.86 µM
  LC50: 6.46 µM
HCT-116; read-out: Log TGI (converted)
  TGI: 3.47 µM
OVCAR-4
  GI50: 2 µM
  LC50: 3.72 µM
OVCAR-4; read-out: Log TGI (converted)
  TGI: 6.92 µM
U-251
  GI50: 1.82 µM
U-251; [2]
  CC50: 5.89 µM
U-251; read-out: Log TGI (converted)
  TGI: 3.24 µM
SNB-19
  GI50: 1.7 µM
SNB-19; [2]
  CC50: 5.89 µM
SNB-19; read-out: Log TGI (converted)
  TGI: 3.16 µM
NCI-H460
  GI50: 1.91 µM
NCI-H460; [2]
  CC50: 6.31 µM
NCI-H460; read-out: Log TGI (converted)
  TGI: 3.47 µM
[1]
  GI50: 2 µM
[1]; read-out: Log TGI (converted)
  TGI: 3.8 µM
